Screening data (PubChem BioAssay)
CHRM5 PAM: human M5 muscarinic receptor positive allosteric modulators, primary screen, CHO-K1 cells, Fluo-8 calcium fluorescence | 360,000 tested, 0.3% active | Muscarinic acetylcholine receptor M5 (Homo sapiens), P08912 | CHO-K1 hM5, ACh EC20 PAM; 0% = ACh EC20, 100% = ACh EC100 | activation, % at 3 µM | AID 624038, 2012;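 active = activation above the run cutoff, the mean activation of all test compounds plus 3 SD, cut at about 18% in these data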
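Measured by: Fluo-8 calcium fluorescence; material: human M5 receptor in CHO-K1 cells; schedule: Post-acetylcholine fluorescence recording 140 s; benchmarks: low control EC20 acetylcholine (0%), high control EC100 acetylcholine (100%); read-out: Max/basal fluorescence ratio as % of EC20–EC100 ACh window; compound: single dose, 3 µM nominal final test concentration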
CHRM5 agonist: human M5 muscarinic receptor agonists, primary screen, CHO-K1 cells, Fluo-8 calcium fluorescence. 360,000 tested, 0.19% active. activation, % at 3 µM. CHO-K1 hM5 cells; 0% DMSO wells, 100% maximal acetylcholine response. Muscarinic acetylcholine receptor M5 (Homo sapiens), P08912;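 active = activation above the run's mean over test compounds plus 3 SD, cut at about 23% in these data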;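 note: signal is peak over basal fluorescence ratio across the kinetic read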
M4 antag: human M4 muscarinic receptor antagonists, primary screen, CHO cells, Fluo-8 calcium fluorescence. AID 624125, 2012. Muscarinic acetylcholine receptor M4 (Homo sapiens), P08173. inhibition, % at 3 µM. 360,000 tested, 0.73% active. CHO-hM4 cells, ACh EC80;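 active = inhibition above its plate's cutoff, the mean inhibition of sample wells plus 3 SD, cut at about 27% in these data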;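 note: 0% = acetylcholine EC80 with DMSO and 100% = DMSO without agonist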
Target sequence (P08173 whole entry, looked up): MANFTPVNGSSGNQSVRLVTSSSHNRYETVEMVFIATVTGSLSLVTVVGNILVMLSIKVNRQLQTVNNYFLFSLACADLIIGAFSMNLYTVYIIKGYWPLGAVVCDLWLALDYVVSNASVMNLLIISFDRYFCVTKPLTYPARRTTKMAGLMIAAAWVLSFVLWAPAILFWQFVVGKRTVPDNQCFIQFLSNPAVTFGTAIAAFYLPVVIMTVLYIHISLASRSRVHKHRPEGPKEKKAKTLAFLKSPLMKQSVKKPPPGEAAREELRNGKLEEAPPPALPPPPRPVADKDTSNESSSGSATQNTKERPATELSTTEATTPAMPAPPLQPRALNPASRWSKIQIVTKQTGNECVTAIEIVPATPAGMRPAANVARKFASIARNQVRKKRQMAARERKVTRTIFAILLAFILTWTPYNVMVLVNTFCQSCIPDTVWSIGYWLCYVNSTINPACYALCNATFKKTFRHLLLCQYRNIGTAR
M4 PAM: human M4 muscarinic receptor positive allosteric modulators, primary screen, CHO-K1 cells, Fluo-8 calcium fluorescence; CHO-K1 hM4/Gqi5, ACh EC20; 0% = ACh EC20, 100% = maximal ACh; Muscarinic acetylcholine receptor M4 (Homo sapiens), P08173; 360,000 tested, 0.4% active; activation, % at 3 µM;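 active = activation above its plate's cutoff, the mean activation of sample wells plus 3 SD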
M5 antag: human M5 muscarinic receptor antagonists, primary screen, CHO cells, Fluo-8 calcium fluorescence; inhibition, % at 3 µM; Muscarinic acetylcholine receptor M5 (Homo sapiens), P08912; CHO-hM5 cells, ACh EC80; 360,000 tested, 0.59% active;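 active = inhibition above a per-plate cutoff, the mean of that plate's test compounds plus 3 SD, cut at about 27% in these data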;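 note: 0% = acetylcholine EC80 with DMSO and 100% = DMSO without agonist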
M4 ag: human M4 muscarinic receptor agonists, primary screen, CHO-K1 cells, Fluo-8 calcium fluorescence; CHO-K1 hM4/Gqi5; vehicle 0%, full acetylcholine response 100%; AID 624127, 2012; 360,000 tested, 0.14% active; activation, % at 3 µM; Muscarinic acetylcholine receptor M4 (Homo sapiens), P08173;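 active = activation above the run mean over all test wells plus 3 SD, cut at about 32% in these data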;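 note: peak over basal fluorescence ratio per well then scaled between controls; 0% = DMSO wells and 100% = acetylcholine at EC100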
* = called active by the depositor. Most compounds without a hit are left out; they make up all but 1.9% or so of the library.

SMILES	CHRM5 PAM	CHRM5 agonist	M4 antag	M4 PAM	M5 antag	M4 ag
Cc1cc(OCC(O)CN2CCc3ccccc3C2)ccc1Cl (stereo unspecified)	-3.4	0.3	-5.6	-3.5	2.8	4.0
CCOC(=O)N1CCC(NC(=S)Nc2ccc3nc(N4CCN(CC)CC4)cc(C)c3c2)CC1	1.1	-0.3	36.8*	-30.9	3.5	-2.1
Cc1ccc(C)c(N/C(N)=N/c2nc(C)cc(C)n2)c1	-16.4	30.0*	65.9*	-40.6	20.8	91.0*
COc1ccccc1NC(=O)CSc1nnc(COc2ccccc2C)o1	4.2	-4.0	100.3*	-24.3	6.3	3.0
CC(C)CCN1C(=O)c2cccc3c(N)ccc(c23)C1=O	-31.6	313.1*	47.3*	-17.5	70.1*	97.4*
O=C(NCN1C(=O)C2C3C=CC(C3)C2C1=O)Nc1ccccc1O (stereo unspecified)	6.8	-0.5	-13.5	12.8	-9.6	0.0
O=C(Cc1ccc(NC(=O)C2CCCN(C(=O)C3CCCCC3)C2)cc1)Nc1cccc(C(=O)N2CCCC2)c1 (stereo unspecified)	-5.1	1.3	-0.9	17.4*	8.3	-1.8
COc1ccc(-c2nc3c(Br)c(N)c(Br)cc3o2)cc1	10.0	-2.0	26.8*	29.1*	-0.7	1.1
COC(=O)c1cc(NC(=O)Nc2cccc(Cl)c2)ccc1Cl	-22.3	10.9	19.6	-13.3	31.9*	20.4
O=C1CCCN1CCCNc1nc(NCc2ccccc2)nc2ccsc12	-21.9	84.9*	95.8*	-14.9	90.3*	144.6*
O=S(=O)(c1ccc(Cl)cc1)N1CCCC1c1nc2ccccc2s1 (stereo unspecified)	-4.1	-4.6	-2.1	2.2	3.7	0.7
O=C(Nc1ccon1)c1ccc(OC2CCCC2)cc1	-9.0	-0.2	38.2*	-10.7	9.6	1.2
O=C1CN(S(=O)(=O)c2ccccc2Cl)CCN1	4.9	2.7	-3.4	4.2	-8.9	0.6
Cc1ccccc1OCC(=O)Nc1ccc(S(=O)(=O)Nc2onc(C)c2C)cc1	22.0*	1.8	-21.4	-0.3	-13.8	0.2
CCOc1ccc(NS(=O)(=O)c2ccc(NC(=S)NC(C)=O)cc2)cc1	-6.5	25.3*	6.6	-6.2	3.3	25.6
Cc1sc2ncnc(NCC(O)c3ccccc3)c2c1C (stereo unspecified)	-12.2	7.8	7.3	-5.4	12.0	18.5
C[C@@H](NC(=O)c1nc[nH]c1C(=O)OCc1ccccc1)c1ccccc1	-4.1	1.6	-2.3	-0.5	19.7	1.6
Cc1ccc(NC(=O)c2sc3nc(CCl)[nH]c(=O)c3c2C)c(C)c1	-3.0	-1.5	-1.3	6.5	3.4	1.7
CC12CCC(=O)C=C1CCC1C2C(O)CC2(C)C(c3csc(N)n3)CCC12 (stereo unspecified)	-11.7	-1.2	4.7	-9.0	13.2	11.8
OC1(c2cccs2)CN(c2ccc(Cl)cc2)C2=[N+]1CCCC2 (stereo unspecified)	-32.0	-18.4	30.0*	-23.7	28.6*	1.2
CC(C)n1cnnc1SCC(=O)NNC(=O)COc1ccc(Cl)cc1	1.6	0.7	-10.5	2.3	1.1	1.0
COc1cc(Cl)c(C)cc1NC(=O)CCCn1c(=O)oc2ccccc21	6.8	-2.1	-12.4	30.1*	2.0	0.9
Cc1ccc(S(=O)(=O)N(C)CC(=O)NCc2ccncc2)cc1	-1.8	-1.2	-3.5	4.2	2.0	0.3
Cc1cc2ccccc2n1CCNCc1c(C(=O)N2CCOCC2)nc2ccccn12	-6.5	245.2*	25.3	-17.0	75.1*	30.2
O[C@H]1C[C@H](c2ccc(Cl)cc2)N(CC2CCCCC2)C[C@@H]1n1cc(-c2ccc(F)cc2)nn1	3.2	0.9	-15.2	5.4	8.8	1.0
O=C(c1ccncc1)N1N=C(c2ccc(Br)cc2)CC1c1ccccc1O (stereo unspecified)	-8.9	-3.4	5.6	-13.3	32.5*	10.7
